Several values for one entry are separate records, joined by “and”; a condition that tells them apart may be missing. Equal entries are not always repeated.
Columns and labels:
[1] = system: HBV DNA production in HepAD38 cells; experiment: Anti-HBV activity; type: cell-based, Hepatitis B virus (HBV)
[2] = system: human peripheral blood mononuclear (PBM) cells; experiment: Cytotoxicity, CellTiter 96 cell proliferation assay, PBM cells; type: cell-based; settings: read-out: Cytotoxicity, CC50 PBM; PBM cells
[3] = system: human T lymphoblast (CEM) cells; experiment: Cytotoxicity, CellTiter 96 cell proliferation assay, CEM cells; type: cell-based; settings: read-out: Cytotoxicity, CC50 CEM; CEM cells
[4] = system: African green monkey kidney (Vero) cells; experiment: Cytotoxicity, CellTiter 96 cell proliferation assay, Vero cells; type: cell-based; settings: read-out: Cytotoxicity, CC50 Vero; Vero cells
[5] = system: human hepatocellular carcinoma (HepG2) cells; experiment: Cytotoxicity, CellTiter 96 cell proliferation assay, HepG2 cells; type: cell-based; settings: read-out: Cytotoxicity, CC50 HepG2; HepG2 cells
[6] = system: HBV-infected HepG2-NTCP cells; type: cell-based
[7] = system: HBV-infected HepG2-NTCP cells; type: cell-based; settings: post-infection treatment
Cp149 dimers [8] = target: T1, Cp149 dimers (Hepatitis B virus genotype D subtype ayw, UniProt P03146); experiment: Static SAXS of Cp149 capsid assembly in the presence of CAM; type: biochemical, Hepatitis B virus (HBV); settings: ρ = 3, undiluted sample, 30 μM dimers; 1.54 cm^−1 without CAM
T1 sequence (P03146 1-149): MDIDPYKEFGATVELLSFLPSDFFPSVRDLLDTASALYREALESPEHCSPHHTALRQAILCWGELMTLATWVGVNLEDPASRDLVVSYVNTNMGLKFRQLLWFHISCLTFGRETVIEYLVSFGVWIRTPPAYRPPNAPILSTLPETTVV

Cp149 dimers [9] = target: T1, Cp149 dimers; experiment: Cryo-electron microscopy classification of Cp149 capsids assembled with CAM; type: biochemical, Hepatitis B virus (HBV); settings: 90 μM, 30 μM subunits
Summary of the method: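 Cp149 was expressed in E. coli BL21 and purified as capsids. These were dissociated with 3 M urea and taken to subunits by SEC. Assembly was triggered manually by mixing 30 μM (1 mg/ml) dimers in 1 mM DTT, 20 mM Tris-HCl pH 7.5 with 200 mM ammonium acetate, with or without 90 μM CAM (ρ = 3). Samples were concentrated 11-fold, imaged by cryo-EM, and particles 2D-classified.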

HBc in HepAD38 cells = experiment: Confocal microscopy, nucleo-cytoplasmic distribution of HBc in HepAD38 cells; type: cell-based, Hepatitis B virus (HBV); settings: increasing concentration, 72 h
Cp149 dimers [10] = target: T1, Cp149 dimers
[11] = target: preassembled HBV capsids (Cp149 protein) (Hepatitis B virus genotype D subtype ayw, UniProt P03146); settings: 20 μM CAM
preassembled HBV capsids (Cp149 protein), sequence (P03146 1-149): as above

## Cc1c(C(=O)C(=O)NCc2cn(CCCCCCCCCCCCCCn3cc(CNC(=O)C(=O)c4c(C)c(C(=O)Nc5ccc(F)c(F)c5)n(C)c4C)nn3)nn2)c(C)n(C)c1C(=O)Nc1ccc(F)c(F)c1 [Compound 6e, 4,4’-(2,2’-(((Tetradecane-1,14-diylbis(1H-1,2,3-triazole-1,4-diyl))bis(methylene))bis(azanediyl))bis(2-oxoacetyl))bis(N-(3,4-difluorophenyl)-1,3,5-trimethyl-1H-pyrrole-2-carboxamide)]
[1]; HepAD38 EC50 vs GLP-26
  times more potent than reference compound GLP-26: 80 times
[1]; read-out: Anti-HBV activity EC50, HBV DNA production, HepAD38 cells
  EC50: 0.0001 µM
[1]; read-out: Anti-HBV activity EC90, HBV DNA production, HepAD38 cells
  EC90: 0.009 ± 0.0002 µM
[2]
  CC50: > 100 µM
[3]
  CC50: > 100 µM
[4]
  CC50: > 100 µM
[5]
  CC50: > 100 µM
[6]
  HBeAg EC50 compared to GLP-26 or GLS-4: nearly eight-fold lower
[7]
  fold more potent than GLP-26 at inhibiting HBV virion production: 10 fold
  fold more potent than GLP-26 at inhibiting HBeAg biogenesis: 10 fold
Cp149 dimers [8]
  SAXS intensity at zero angle I(0): 1.32 cm⁻¹
Cp149 dimers [9]
  capsids that displayed defects (single-particle analysis): approximately 45%
HBc in HepAD38 cells
  levels of HBc inside the nucleus: clear decrease in the levels of HBc inside the nucleus
Cp149 dimers [10]
  Associated timescale of Rgw: 131 ± 21 ms
  Associated timescale of 〈N〉w: 633 ± 77 ms
  Rgw (mean radius of gyration, plateau): 142 ± 0.3 Å
  Subunit binding energies −Δg: 9.5 kT
  〈N〉w∞ (mean aggregation number at equilibrium): 126 and 126 ± 3
[11]; 7.5 μM Cp149, 30 min, 1% DMSO control 24.6 ± 3.4
  Radius (DLS, table): 214 ± 61.3 nM
[11]; 7.5 μM Cp149, 30 min, 1% DMSO control 32.3 ± 18.6
  PD (polydispersity): Multimodal distribution
[11]; 1% DMSO control 24.6 nm
  average particle radius (DLS, text): 214 nm

Reference: publication PMC13077713 (Journal of medicinal chemistry, 2025)
